Test results published in ChEMBL document CHEMBL3244289, “Synthesis and antibacterial activity of 2'-substituted chelocardin analogues” (1979).
Active and inactive are the calls of the source. No cut-off for these calls is given here.

What was measured:
Pasteurella multocida = assay: Antibacterial activity against Pasteurella multocida 10544 by two-fold agar dilution method; assay type: functional
Method in brief: (§1)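 MIC determined by twofold serial dilution in brain-heart infusion agar. Values are reported in µg/mL.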

Proteus vulgaris = assay: Antibacterial activity against Proteus vulgaris by two-fold agar dilution method; assay type: functional; method in brief: as §1
Pseudomonas aeruginosa = assay: Antibacterial activity against Pseudomonas aeruginosa by two-fold agar dilution method; assay type: functional, organism-based; method in brief: as §1
Staphylococcus aureus [1] = assay: Antibacterial activity against Staphylococcus aureus Smith by two-fold agar dilution method; assay type: functional; method in brief: as §1
Klebsiella pneumoniae = assay: Antibacterial activity against Klebsiella pneumoniae 8045 by two-fold agar dilution method; assay type: functional; method in brief: as §1
Salmonella typhi = assay: Antibacterial activity against Salmonella typhi by two-fold agar dilution method; assay type: functional, Salmonella enterica subsp. enterica serovar Typhi; settings: Salmonella enterica
Method in brief: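 MIC in µg/mL by twofold serial agar dilution on brain-heart infusion agar.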

Enterococcus = assay: Antibacterial activity against Enterococcus 89 by two-fold agar dilution method; assay type: functional; method in brief: as §1
Streptococcus pyogenes = assay: Antibacterial activity against Streptococcus pyogenes C-203 by two-fold agar dilution method; assay type: functional; method in brief: as §1
Proteus mirabilis = assay: Antibacterial activity against Proteus mirabilis by two-fold agar dilution method; assay type: functional; method in brief: as §1
Escherichia coli = assay: Antibacterial activity against Escherichia coli Juhl by two-fold agar dilution method; assay type: functional; method in brief: as §1
Staphylococcus aureus [2] = assay: Antibacterial activity against Staphylococcus aureus 45 by two-fold agar dilution method; assay type: functional; method in brief: as §1

SMILES | MIC (Pasteurella multocida) [µg/mL] | MIC (Proteus vulgaris) [µg/mL] | Activity (Pseudomonas aeruginosa) | MIC (Staphylococcus aureus [1]) [µg/mL] | MIC (Klebsiella pneumoniae) [µg/mL] | MIC (Salmonella typhi) [µg/mL] | MIC (Enterococcus) [µg/mL] | MIC (Streptococcus pyogenes) [µg/mL] | MIC (Proteus mirabilis) [µg/mL] | MIC (Escherichia coli) [µg/mL] | MIC (Staphylococcus aureus [2]) [µg/mL]
CNC(=O)N/N=C(\C)C1=C(O)[C@H](N)[C@@H]2Cc3c(c(O)c4c(O)c(C)ccc4c3C)C(=O)[C@]2(O)C1=O.Cl | 3.1 | 25 | inactive | 25 | 12.5 | 25 | 50 | 25 | 50 | 50 | 50
C/C(=N\NC(=O)Nc1ccccc1Cl)C1=C(O)[C@H](N)[C@@H]2Cc3c(c(O)c4c(O)c(C)ccc4c3C)C(=O)[C@]2(O)C1=O.Cl | 6.2 | 50 | inactive | 50 | 50 | 50 | 100 | 25 | 50 | 100 | 100
C/C(=N\NC(=O)c1ccc(O)cc1)C1=C(O)[C@H](N)[C@@H]2Cc3c(c(O)c4c(O)c(C)ccc4c3C)C(=O)[C@]2(O)C1=O.Cl (stereo in doubt) | 3.1 | 12.5 | inactive | 50 | 25 | 25 | 100 | 50 | 12.5 | 50 | 50
C/C(=N\NC(=O)c1ccc(N)cc1)C1=C(O)[C@H](N)[C@@H]2Cc3c(c(O)c4c(O)c(C)ccc4c3C)C(=O)[C@]2(O)C1=O.Cl (stereo in doubt) | 1.56 | 12.5 | inactive | 50 | 12.5 | 12.5 | 50 | 25 | 12.5 | 50 | 50
C/C(=N\NC(=O)c1ccccc1O)C1=C(O)[C@H](N)[C@@H]2Cc3c(c(O)c4c(O)c(C)ccc4c3C)C(=O)[C@]2(O)C1=O.Cl | 25 | > 100 | inactive | > 100 | > 100 | > 100 | > 100 | > 100 | > 100 | > 100 | > 100
C/C(=N\NC(=O)c1cccnc1)C1=C(O)[C@H](N)[C@@H]2Cc3c(c(O)c4c(O)c(C)ccc4c3C)C(=O)[C@]2(O)C1=O.Cl | 12.5 | > 100 | inactive | > 100 | 100 | 100 | > 100 | 100 | > 100 | 100 | > 100
C/C(=N\c1ccc(Br)cc1)C1=C(O)[C@H](N)[C@@H]2Cc3c(c(O)c4c(O)c(C)ccc4c3C)C(=O)[C@]2(O)C1=O.Cl | 0.39 | 6.2 | inactive | 12.5 | 3.1 | 3.1 | 25 | 12.5 | 6.2 | 25 | 12.5
CCCC(=O)N/N=C(\C)C1=C(O)[C@H](N)[C@@H]2Cc3c(c(O)c4c(O)c(C)ccc4c3C)C(=O)[C@]2(O)C1=O.Cl | 1.56 | 12.5 | inactive | 50 | 12.5 | 12.5 | 50 | 25 | 12.5 | 50 | 50
C/C(=N\NC(=O)c1ccncc1)C1=C(O)[C@H](N)[C@@H]2Cc3c(c(O)c4c(O)c(C)ccc4c3C)C(=O)[C@]2(O)C1=O.Cl (stereo in doubt) | 6.2 | 12.5 | inactive | 50 | 12.5 | 12.5 | 50 | 12.5 | 12.5 | 50 | 50
CCCNC(=O)N/N=C(\C)C1=C(O)[C@H](N)[C@@H]2Cc3c(c(O)c4c(O)c(C)ccc4c3C)C(=O)[C@]2(O)C1=O.Cl | 0.78 | 6.2 | inactive | 25 | 6.2 | 6.2 | 50 | 12.5 | 6.2 | 25 | 25
COc1ccc(C(=O)N/N=C(\C)C2=C(O)[C@H](N)[C@@H]3Cc4c(c(O)c5c(O)c(C)ccc5c4C)C(=O)[C@]3(O)C2=O)cc1.Cl (stereo in doubt) | 3.1 | 25 | inactive | 100 | 50 | 25 | > 100 | 50 | 25 | 100 | 100
C/C(=N\NC(=O)Cc1ccccc1)C1=C(O)[C@H](N)[C@@H]2Cc3c(c(O)c4c(O)c(C)ccc4c3C)C(=O)[C@]2(O)C1=O.Cl | 6.2 | 12.5 | inactive | 25 | 6.2 | 12.5 | 50 | 12.5 | 12.5 | 50 | 25
C/C(=N\c1ccc(C(=O)O)cc1)C1=C(O)[C@H](N)[C@@H]2Cc3c(c(O)c4c(O)c(C)ccc4c3C)C(=O)[C@]2(O)C1=O.Cl | 0.39 | 1.56 | inactive | 3.1 | 1.56 | 1.5 | 6.2 | 3.1 | 3.1 | 6.2 | 6.2
C/C(=N\NC(N)=O)C1=C(O)[C@H](N)[C@@H]2Cc3c(c(O)c4c(O)c(C)ccc4c3C)C(=O)[C@]2(O)C1=O.Cl | 1.56 | 12.5 | inactive | 25 | 12.5 | 6.2 | 50 | 25 | 25 | 25 | 25
C/C(=N\NC(=O)c1ccco1)C1=C(O)[C@H](N)[C@@H]2Cc3c(c(O)c4c(O)c(C)ccc4c3C)C(=O)[C@]2(O)C1=O.Cl (stereo in doubt) | 3.1 | 50 | inactive | > 100 | 50 | 25 | > 100 | 50 | 50 | > 100 | > 100
C/C(=N\c1ccc(F)cc1)C1=C(O)[C@H](N)[C@@H]2Cc3c(c(O)c4c(O)c(C)ccc4c3C)C(=O)[C@]2(O)C1=O.Cl | 0.39 | 1.56 | inactive | 6.2 | 1.56 | 1.5 | 12.5 | 3.1 | 3.1 | 6.2 | 12.5
C/C(=N\c1ccc(CC(=O)O)cc1)C1=C(O)[C@H](N)[C@@H]2Cc3c(c(O)c4c(O)c(C)ccc4c3C)C(=O)[C@]2(O)C1=O.Cl | 0.39 | 1.56 | inactive | 6.2 | 1.56 | 1.5 | 12.5 | 3.1 | 3.1 | 6.2 | 6.2
